Blank lines part the entries; values can stand above or below the compound they belong to.
What was measured:
[1] = In vitro metabolic stability in hepatic microsomes; format: in vitro ADME, rat; settings: for metabolic stability in hepatic microsomes: presence of NADPH
How it was run: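 Test compound (5 μM) incubated at 37 °C for specified times with rat liver microsomes (1 mg protein/ml) in 100 mM potassium phosphate buffer with NADPH 0 or 1 mM. Chilled, extracted with ice-cold ethyl acetate, dried under nitrogen, redissolved in acetonitrile:water 3:1 with 0.1% formic acid. Analysed by reverse-phase C18 LC (5–95% acetonitrile gradient, 16 min) and electrospray MS, scanning 150–1500 Da.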

[2] = test system: 8-Br-cAMP-induced renal cyst growth in E13.5 embryonic kidneys; settings: read-out: IC50 for inhibition of cyst growth; embryonic kidney culture; cited from earlier work
human wildtype CFTR = human wildtype CFTR (Homo sapiens, UniProt P13569); assay: Fluorescence plate-reader assay of CFTR-mediated iodide influx; format: cell-based
Chain of human wildtype CFTR (P13569 whole entry): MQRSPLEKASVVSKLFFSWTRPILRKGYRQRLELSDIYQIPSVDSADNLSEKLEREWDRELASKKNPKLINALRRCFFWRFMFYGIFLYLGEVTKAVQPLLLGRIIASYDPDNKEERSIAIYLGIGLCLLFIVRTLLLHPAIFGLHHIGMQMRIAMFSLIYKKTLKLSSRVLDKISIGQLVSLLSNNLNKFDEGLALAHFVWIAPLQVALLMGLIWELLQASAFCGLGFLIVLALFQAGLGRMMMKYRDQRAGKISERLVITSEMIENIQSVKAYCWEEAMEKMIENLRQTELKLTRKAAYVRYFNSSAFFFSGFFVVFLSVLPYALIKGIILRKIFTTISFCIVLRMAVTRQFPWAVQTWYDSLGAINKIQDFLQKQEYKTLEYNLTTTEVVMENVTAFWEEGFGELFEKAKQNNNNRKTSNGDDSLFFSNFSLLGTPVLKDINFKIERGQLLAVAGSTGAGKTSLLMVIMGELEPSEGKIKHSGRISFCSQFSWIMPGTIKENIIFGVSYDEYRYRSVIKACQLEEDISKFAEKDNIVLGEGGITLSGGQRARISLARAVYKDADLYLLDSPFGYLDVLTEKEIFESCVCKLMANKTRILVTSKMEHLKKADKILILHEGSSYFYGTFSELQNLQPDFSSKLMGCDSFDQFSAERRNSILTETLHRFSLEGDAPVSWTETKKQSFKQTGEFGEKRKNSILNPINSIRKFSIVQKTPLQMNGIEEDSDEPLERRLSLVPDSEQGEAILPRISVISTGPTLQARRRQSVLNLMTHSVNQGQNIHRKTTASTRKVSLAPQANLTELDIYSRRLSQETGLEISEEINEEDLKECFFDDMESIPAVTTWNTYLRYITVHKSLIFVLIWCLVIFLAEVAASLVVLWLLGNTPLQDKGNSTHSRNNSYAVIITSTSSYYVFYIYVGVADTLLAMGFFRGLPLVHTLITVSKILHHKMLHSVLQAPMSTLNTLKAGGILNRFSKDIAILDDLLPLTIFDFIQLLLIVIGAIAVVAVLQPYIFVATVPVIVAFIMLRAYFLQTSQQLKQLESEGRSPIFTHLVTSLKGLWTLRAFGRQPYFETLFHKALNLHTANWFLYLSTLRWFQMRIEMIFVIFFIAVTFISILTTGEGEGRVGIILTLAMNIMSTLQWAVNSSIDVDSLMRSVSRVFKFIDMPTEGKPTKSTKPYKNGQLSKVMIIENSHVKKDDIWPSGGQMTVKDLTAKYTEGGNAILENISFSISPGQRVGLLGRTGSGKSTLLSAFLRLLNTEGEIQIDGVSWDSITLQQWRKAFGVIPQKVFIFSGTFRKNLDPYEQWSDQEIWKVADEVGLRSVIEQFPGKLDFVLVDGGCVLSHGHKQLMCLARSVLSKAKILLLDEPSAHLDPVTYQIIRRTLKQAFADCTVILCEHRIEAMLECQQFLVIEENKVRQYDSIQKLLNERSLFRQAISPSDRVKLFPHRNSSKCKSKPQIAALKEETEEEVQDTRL
How it was run: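 FRT cells co-expressing human wild-type CFTR and YFP-H148Q were plated at 20,000 cells/well in Coon's modified F12 with 10% FBS and assayed 48 h later. After PBS washes, test compound was added for 45 min, then forskolin/IBMX/apigenin cocktail for 15 min. Fluorescence was read 2 s baseline, then 10 s after adding PBS with iodide replacing 137 mM chloride. Initial iodide influx rate by non-linear regression; n=4, S.E.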

CFTR = CFTR (Homo sapiens, UniProt P13569); assay: Short-circuit current analysis of CFTR inhibition in CFTR-expressing FRT cells; format: cell-based
Chain of CFTR (P13569 whole entry): as above
How it was run: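 Ussing chamber short-circuit current on CFTR-expressing FRT cell inserts under voltage clamp. Apical buffer 75 mM NaCl + 75 mM Na gluconate, basolateral 150 mM NaCl, pH 7.3, giving a transepithelial chloride gradient. Basolateral membrane permeabilized with 250 μg/mL amphotericin B. CFTR activated with forskolin (20 μM), then serial additions of increasing test compound concentrations, with current recorded continuously.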

[3] = test system: 8-Br-cAMP-induced renal cyst growth in E13.5 embryonic kidneys; assay: Embryonic kidney organ culture model of PKD; set-up: species or system mouse
How it was run: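 Mouse E13.5 metanephroi on porous culture inserts in DMEM/Ham's F-12 with L-glutamine, HEPES, insulin, transferrin, selenium, prostaglandin E, T3 and antibiotics. Kept at 37 °C in humidified CO2 for up to 8 days. Medium with 100 μM 8-Br-cAMP, with or without test compound (0, 0.1 or 1 μM), replaced every 12 h. Kidneys photographed by transmitted light at 520 nm; percentage cyst area = total cyst area / total kidney area.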

- metabolic stability in hepatic microsomes [1]: excellent metabolic stability
SMILES: Cn1c(=O)c2c(-c3ccccc3)n3c(c2n(C)c1=O)C(c1ccc(Br)o1)Oc1ccc([N+](=O)[O-])cc1-3 (stereo not drawn) [Compound 36]

- CFTR inhibition activity (human wildtype CFTR): strongly inhibited CFTR
SMILES: CCOC(=O)c1ccc2c(c1)-n1c(-c3ccccc3)c3c(=O)n(C)c(=O)n(C)c3c1C(c1ccc(Br)o1)O2 (stereo not drawn) [Compound 40, Ethyl 6-(5-Bromofuran-2-yl)-7,9-dimethyl-8,10-dioxo-11-phenyl-7,8,9,10-tetrahydro-6H-benzo[b]pyrimido [4',5':3,4]pyrrolo[1,2-d][1,4]oxazine-2-carboxylate]

- extent of CFTR inhibition (CFTR): fully inhibited CFTR
- improvement of metabolic stability compared to 8 ([1]; hepatic microsomes): > 10 fold
- metabolic stability in hepatic microsomes [1]: excellent stability
SMILES: Cn1c(=O)c2c(-c3ccccc3)n3c(c2n(C)c1=O)C(c1ccc(Br)o1)Oc1ccc(C(=O)O)cc1-3 (stereo not drawn) [Compound 42, 6-(5-Bromofuran-2-yl)-7,9-dimethyl-8,10-dioxo-11-phenyl-7,8,9,10-tetrahydro-6H-benzo[b]pyrimido [4',5':3,4]pyrrolo [1,2-d][1,4]oxazine-2-carboxylic acid]
- improvement of potency for inhibition of renal cystogenesis ex vivo over 8 [3]: > 5 fold

More lines, now with the values behind:

SMILES: Cc1ccc(C2Nc3ccccc3-n3c(-c4ccccc4)c4c(=O)n(C)c(=O)n(C)c4c32)o1 (stereo not drawn) [Compound 8, 7,9-Dimethyl-11-phenyl-6-(5-methylfuran-2-yl)-5,6-dihydro-pyrimido-[4',5'-3,4]pyrrolo[1,2-a]quinoxaline-8,10-(7H,9H)-dione]
- loss in hepatic microsomes in the absence of NADPH ([1]; absence of NADPH (data not shown)): No loss
- metabolic stability in hepatic microsomes [1]: poor metabolic stability
- IC50 [2]: > 500 nM

SMILES: Cn1c(=O)c2c(-c3ccccc3)n3c(c2n(C)c1=O)C(c1ccc(Br)o1)Oc1ccccc1-3 (stereo not drawn) [Compound 31]
- metabolic stability in hepatic microsomes [1]: better stability than 8

SMILES: Cc1ccc(C2c3c4c(c(-c5ccccc5)n3-c3ccccc3N2C)c(=O)n(C)c(=O)n4C)o1 (stereo not drawn) [Compound 13]
- CFTR inhibition activity (human wildtype CFTR): weakly active

SMILES: Cn1c(=O)c2c(-c3ccccc3)n3c(c2n(C)c1=O)C(c1ccc(Br)o1)Nc1ccccc1-3 (stereo not drawn) [Compound 18]
- metabolic stability in hepatic microsomes [1]: substantially more stable than 8

Reference: article PMC3314378 (Journal of Medicinal Chemistry, 2011)
